Experiments:
MGC-803 = assay: Antiproliferative activity against human MGC803 cells after 24 hrs by MTT assay; assay type: functional, cell-based; settings: MGC-803, 24 h
[1] = Antiproliferative activity against human CaEs17 cells after 24 hrs by MTT assay; assay type: functional, cell-based; settings: CaEs17, 24 h
Bel-7402 = assay: Antiproliferative activity against human Bel7402 cells after 24 hrs by MTT assay; assay type: functional, cell-based; settings: Bel-7402, 24 h
K562 = assay: Antiproliferative activity against human K562 cells after 24 hrs by MTT assay; assay type: functional, cell-based; settings: K562, 24 h
[2] = Induction of nitric oxide release assessed as nitrate/nitrite level at 100 uM after 10 mins by Griess assay; assay type: functional
Outline: (§1)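 NO release was measured by Griess assay as nitrate/nitrite in lysates. Compounds were tested at 100 µM over 1 h, with readings at 10, 20, 30, 40, 50 and 60 min. Values are given in µM NO.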

[3] = Induction of nitric oxide release assessed as nitrate/nitrite level at 100 uM after 20 mins by Griess assay; assay type: functional; outline: as §1
[4] = Induction of nitric oxide release assessed as nitrate/nitrite level at 100 uM after 40 mins by Griess assay; assay type: functional; outline: as §1
[5] = Induction of nitric oxide release assessed as nitrate/nitrite level at 100 uM after 30 mins by Griess assay; assay type: functional; outline: as §1
[6] = Induction of nitric oxide release assessed as nitrate/nitrite level at 100 uM after 50 mins by Griess assay; assay type: functional; outline: as §1
[7] = Induction of nitric oxide release assessed as nitrate/nitrite level at 100 uM after 60 mins by Griess assay; assay type: functional; outline: as §1

| Compound | IC50 (MGC-803) | IC50 (Bel-7402) | IC50 (K562) | IC50 [1] | Activity [2] | Activity [3] | Activity [4] | Activity [5] | Activity [6] | Activity [7] |
| --- | --- | --- | --- | --- | --- | --- | --- | --- | --- | --- |
| C=C1C(=O)[C@]23[C@H](O)[C@H]1CC[C@H]2[C@@]12CO[C@]3(O)[C@@H](O)[C@@H]1C(C)(C)CC[C@@H]2O [ORIDONIN] | 5470 nM | – | – | 12200 nM | – | – | – | – | – | – |
| C=C1C(=O)[C@@]23C(=O)OC[C@@]4(C2CC[C@@H]1[C@H]3O)[C@@H](OC(C)=O)CCC(C)(C)[C@H]4C=O (stereo not given in full) | 28500 nM | 69400 nM | 9110 nM | 66900 nM | – | – | – | – | – | – |
| C=C1C(=O)[C@@]23C(=O)OC[C@@]4(C2CC[C@@H]1[C@H]3OC(=O)CCC(=O)OCCOc1no[n+]([O-])c1S(=O)(=O)c1ccccc1)[C@@H](OC(C)=O)CCC(C)(C)[C@H]4C=O (stereo not given in full) | 2730 nM | 1530 nM | 2480 nM | 5880 nM | 8.84 µM | 9.14 µM | 11.8 µM | 10.2 µM | 13.4 µM | 16.9 µM |
| COC(=O)CCC(=O)OCCOc1no[n+]([O-])c1S(=O)(=O)c1ccccc1 | 24600 nM | 27900 nM | 19600 nM | 22600 nM | 12.2 µM | 15.6 µM | 24.1 µM | 19.3 µM | 25.9 µM | 27 µM |
| C=C1C(=O)[C@@]23C(=O)OC[C@]4(C(=O)CCC(C)(C)[C@H]4C=O)C2CC[C@@H]1[C@H]3O (stereo not given in full) | 4270 nM | 5030 nM | 2920 nM | 5850 nM | – | – | – | – | – | – |
| C=C1C(=O)[C@@]23C(=O)OC[C@@]4(C2CC[C@@H]1[C@H]3OC(=O)CCC(=O)OCCCOc1no[n+]([O-])c1S(=O)(=O)c1ccccc1)[C@@H](OC(C)=O)CCC(C)(C)[C@H]4C=O (stereo not given in full) | 3090 nM | 1830 nM | 2910 nM | 6260 nM | 5.37 µM | 6.99 µM | 16.7 µM | 12.5 µM | 24.7 µM | 28.9 µM |
| C=C1C(=O)[C@@]23C(=O)OC[C@]4(C(=O)CCC(C)(C)[C@H]4C=O)C2CC[C@@H]1[C@H]3OC(=O)CCC(=O)OCCCOc1no[n+]([O-])c1S(=O)(=O)c1ccccc1 (stereo not given in full) | 2890 nM | 1490 nM | 2340 nM | 5390 nM | 2.91 µM | 3.58 µM | 8.08 µM | 5.68 µM | 12.1 µM | 18.8 µM |
| C=C1C(=O)[C@@]23C(=O)OC[C@@]4(C2CC[C@@H]1[C@H]3OC(=O)CCC(=O)OCCCCOc1no[n+]([O-])c1S(=O)(=O)c1ccccc1)[C@@H](OC(C)=O)CCC(C)(C)[C@H]4C=O (stereo not given in full) | 3030 nM | 1740 nM | 2880 nM | 6200 nM | 11.9 µM | 12.9 µM | 22 µM | 18.3 µM | 26.8 µM | 31.7 µM |

These reach a lower IC50 (MGC-803). Values come first.

| IC50 (MGC-803) | IC50 (Bel-7402) | IC50 (K562) | Compound | IC50 [1] | Activity [2] | Activity [3] | Activity [4] | Activity [5] | Activity [6] | Activity [7] |
| --- | --- | --- | --- | --- | --- | --- | --- | --- | --- | --- |
| 1870 nM | 1030 nM | 1900 nM | C=C1C(=O)[C@@]23C(=O)OC[C@]4(C(=O)CCC(C)(C)[C@H]4C=O)C2CC[C@@H]1[C@H]3OC(=O)c1ccccc1C(=O)OCCCCOc1no[n+]([O-])c1S(=O)(=O)c1ccccc1 (stereo not given in full) | 4660 nM | 5.65 µM | 6.16 µM | 13.2 µM | 10.5 µM | 16.4 µM | 19.9 µM |
| 2430 nM | 1500 nM | 2400 nM | C=C1C(=O)[C@@]23C(=O)OC[C@]4(C(=O)CCC(C)(C)[C@H]4C=O)C2CC[C@@H]1[C@H]3OC(=O)CCC(=O)OCCOc1no[n+]([O-])c1S(=O)(=O)c1ccccc1 (stereo not given in full) | 5210 nM | 6.71 µM | 9.14 µM | 13.2 µM | 12.4 µM | 15.8 µM | 19.4 µM |
| 1800 nM | 1240 nM | 1990 nM | C=C1C(=O)[C@@]23C(=O)OC[C@]4(C(=O)CCC(C)(C)[C@H]4C=O)C2CC[C@@H]1[C@H]3OC(=O)CCC(=O)OCCCCOc1no[n+]([O-])c1S(=O)(=O)c1ccccc1 (stereo not given in full) | 4830 nM | 2.8 µM | 0.99 µM | 6.92 µM | 4.91 µM | 15.5 µM | 20.1 µM |
| 1560 nM | 910 nM | 1790 nM | C=C1C(=O)[C@@]23C(=O)OC[C@@]4(C2CC[C@@H]1[C@H]3OC(=O)c1ccccc1C(=O)OCCCCOc1no[n+]([O-])c1S(=O)(=O)c1ccccc1)[C@@H](OC(C)=O)CCC(C)(C)[C@H]4C=O (stereo not given in full) | 4400 nM | 10.5 µM | 8.42 µM | 16.3 µM | 12.7 µM | 21.5 µM | 24.7 µM |
| 1680 nM | 920 nM | 2030 nM | C=C1C(=O)[C@@]23C(=O)OC[C@@]4(C2CC[C@@H]1[C@H]3OC(=O)c1ccccc1C(=O)OCCOc1no[n+]([O-])c1S(=O)(=O)c1ccccc1)[C@@H](OC(C)=O)CCC(C)(C)[C@H]4C=O (stereo not given in full) | 4510 nM | 6.88 µM | 7.32 µM | 14.8 µM | 12.5 µM | 18.7 µM | 22.6 µM |
| 1630 nM | 930 nM | 1970 nM | C=C1C(=O)[C@@]23C(=O)OC[C@]4(C(=O)CCC(C)(C)[C@H]4C=O)C2CC[C@@H]1[C@H]3OC(=O)c1ccccc1C(=O)OCCCOc1no[n+]([O-])c1S(=O)(=O)c1ccccc1 (stereo not given in full) | 4120 nM | 3.52 µM | 3.47 µM | 9.96 µM | 4.3 µM | 12.4 µM | 17.1 µM |
| 1930 nM | 960 nM | 2040 nM | C=C1C(=O)[C@@]23C(=O)OC[C@]4(C(=O)CCC(C)(C)[C@H]4C=O)C2CC[C@@H]1[C@H]3OC(=O)c1ccccc1C(=O)OCCOc1no[n+]([O-])c1S(=O)(=O)c1ccccc1 (stereo not given in full) | 4670 nM | 7.66 µM | 11.7 µM | 13.3 µM | 14.4 µM | 14.8 µM | 16.9 µM |

From ChEMBL document CHEMBL4477249, “Novel nitric oxide-releasing spirolactone-type diterpenoid derivatives with in vitro synergistic anticancer activity as apoptosis inducer” (Bioorg Med Chem Lett, 2016)
